# Test results as given in ChEMBL document CHEMBL4229382, “Phenylthiazoles with tert-Butyl side chain: Metabolically stable with anti-biofilm activity” (Eur J Med Chem, 2018).
# Active and inactive are the calls of the source. No cut-off for these calls is given here.
# Legend:
# [1] = test system: Staphylococcus aureus; assay: Antibacterial activity against methicillin-resistant Staphylococcus aureus 2658 RCMB after 18 hrs by broth microdilution assay; format: functional
# In short: (§1)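 Broth microdilution: inoculum from 0.5 McFarland suspension diluted to about 5 × 10^5 CFU/mL. Media were cation-adjusted Mueller-Hinton broth for staphylococci, brain heart infusion for E. faecium, and tryptone soya broth for E. faecalis, S. pneumoniae and L. monocytogenes.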
# [2] = test system: Staphylococcus epidermidis; assay: Antibacterial activity against methicillin-resistant Staphylococcus epidermidis NRS101 after 18 hrs by broth microdilution assay; format: functional; conditions: NRS101, 18 h; in short: as §1
# [3] = test system: Enterococcus faecalis; assay: Antibacterial activity against vancomycin-resistant Enterococcus faecalis ATCC 51299 after 18 hrs by broth microdilution assay; format: functional; conditions: ATCC 51299, 18 h; in short: as §1
# [4] = test system: Staphylococcus aureus; assay: Antibacterial activity against methicillin-sensitive Staphylococcus aureus ATCC 6538 after 18 hrs by broth microdilution assay; format: functional; conditions: ATCC 6538, 18 h; in short: as §1
# [5] = test system: Staphylococcus aureus; assay: Antibacterial activity against methicillin-resistant Staphylococcus aureus NRS384 USA300 after 18 hrs by broth microdilution assay; format: functional; conditions: NRS384 USA300, 18 h; in short: as §1
# [6] = test system: Staphylococcus aureus; assay: Antibacterial activity against methicillin-resistant Staphylococcus aureus NRS385 after 18 hrs by broth microdilution assay; format: functional; conditions: NRS385, 18 h; in short: as §1
# [7] = test system: Enterococcus faecium; assay: Antibacterial activity against vancomycin-resistant Enterococcus faecium ATCC 700221 after 18 hrs by broth microdilution assay; format: functional; conditions: ATCC 700221, 18 h; in short: as §1
# [8] = test system: Staphylococcus aureus; assay: Antibacterial activity against methicillin-resistant Staphylococcus aureus NRS123 USA400 assessed as reduction in bacterial growth after 2 to 4 hrs by time kill assay; format: functional, organism-based
# In short: (§2)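 Samples taken at 0, 2, 4, 6, 8, 12 and 24 h were serially diluted in PBS, plated on TSA and incubated ≥18 h for viable CFU/mL. DMSO was the negative control; two independent experiments.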
# [9] = test system: Caco-2; assay: Cytotoxicity against human Caco2 cells at 32 ug/ml after 2 hrs by MTS assay; format: cell-based; conditions: caco-2, 2 h
# In short: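 Caco-2 cells grown in DMEM with 20% FBS, non-essential amino acids and penicillin-streptomycin, 37 °C, 5% CO2; exposed in triplicate to compounds (16, 32, 64 µg/mL) for 2 h; MTS added, 4 h further incubation, OD490 read; viability as percent of DMSO-treated controls; two independent experiments.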
# [10] = test system: Staphylococcus epidermidis; assay: Bactericidal activity against methicillin-resistant Staphylococcus epidermidis NRS101 incubated fo 18 hrs followed by re-plating on tryptic soy agar plates at 37 degC for 18 hrs by broth microdilution assay; format: functional; conditions: NRS101, 18 h
# [11] = Safety index, ratio of cytotoxicity against human Caco2 cells at 32 ug/ml after 2 hrs by MTS assay to antibacterial activity against methicillin-resistant Staphylococcus aureus; format: toxicity, cell-based; conditions: Caco-2 cells
# [12] = test system: Staphylococcus aureus; assay: Inhibition of biofilm formation in methicillin-resistant Staphylococcus aureus NRS384 USA300 after 24 hrs by crystal violet staining-based spectrophotometric analysis
# [13] = test system: Staphylococcus aureus; assay: Inhibition of biofilm formation in methicillin-resistant Staphylococcus aureus NRS384 USA300 at 1 time MIC after 24 hrs by crystal violet staining-based spectrophotometric analysis relative to control; set-up: scale not given: the % may be the effect or the level left
# [14] = test system: Staphylococcus aureus; assay: Inhibition of biofilm formation in methicillin-resistant Staphylococcus aureus NRS384 USA300 at 2 times MIC after 24 hrs by crystal violet staining-based spectrophotometric analysis relative to control; set-up: scale not given: the % may be the effect or the level left
# [15] = test system: Enterococcus faecium; assay: Bactericidal activity against vancomycin-resistant Enterococcus faecium ATCC 700221 incubated fo 18 hrs followed by re-plating on tryptic soy agar plates at 37 degC for 18 hrs by broth microdilution assay; conditions: ATCC 700221, 18 h
# [16] = test system: Staphylococcus aureus; assay: Antibacterial activity against methicillin-sensitive Staphylococcus aureus NRS107 after 18 hrs by broth microdilution assay; format: functional; conditions: NRS107, 18 h; in short: as §1
# [17] = test system: Staphylococcus aureus; assay: Antibacterial activity against methicillin-resistant Staphylococcus aureus NRS119 after 18 hrs by broth microdilution assay; format: functional; conditions: NRS119, 18 h; in short: as §1
# [18] = test system: Staphylococcus aureus; assay: Antibacterial activity against methicillin-resistant Staphylococcus aureus NRS123 USA400 after 18 hrs by broth microdilution assay; format: functional; conditions: NRS123 USA400, 18 h; in short: as §1
# [19] = test system: Staphylococcus aureus; assay: Antibacterial activity against methicillin-resistant Staphylococcus aureus NRS386 after 18 hrs by broth microdilution assay; format: functional; conditions: NRS386, 18 h; in short: as §1
# [20] = test system: Staphylococcus aureus; assay: Antibacterial activity against vancomycin-resistant Staphylococcus aureus VRS10 after 18 hrs by broth microdilution assay; format: functional; conditions: VRS10, 18 h; in short: as §1
# [21] = test system: Staphylococcus aureus; assay: Antibacterial activity against vancomycin-resistant Staphylococcus aureus VRS12 after 18 hrs by broth microdilution assay; format: functional; conditions: VRS12, 18 h; in short: as §1
# [22] = test system: Listeria monocytogenes; assay: Antibacterial activity against Listeria monocytogenes ATCC 19111 after 18 hrs by broth microdilution assay; format: functional; conditions: ATCC 19111, 18 h
# [23] = test system: Streptococcus pneumoniae; assay: Antibacterial activity against cephalosporin-resistant Streptococcus pneumoniae ATCC 51916 after 18 hrs by broth microdilution assay; format: functional; conditions: ATCC 51916, 18 h; in short: as §1
# [24] = test system: Streptococcus pneumoniae; assay: Antibacterial activity against methicillin-resistant Streptococcus pneumoniae ATCC 700677 after 18 hrs by broth microdilution assay; format: functional; conditions: ATCC 700677, 18 h; in short: as §1
# [25] = test system: Staphylococcus aureus; assay: Antibacterial activity against methicillin-resistant Staphylococcus aureus NRS123 USA400 assessed as reduction in bacterial burden within 6 hrs by time kill assay; format: functional; in short: as §2
# [26] = test system: Listeria monocytogenes; assay: Selectivity ratio of MBC to MIC for Listeria monocytogenes ATCC 19111; format: functional
# [27] = test system: Staphylococcus aureus; assay: Bactericidal activity against methicillin-sensitive Staphylococcus aureus ATCC 6538 incubated fo 18 hrs followed by re-plating on tryptic soy agar plates at 37 degC for 18 hrs by broth microdilution assay; format: functional; conditions: ATCC 6538, 18 h
# [28] = test system: Staphylococcus aureus; assay: Bactericidal activity against methicillin-sensitive Staphylococcus aureus NRS107 incubated fo 18 hrs followed by re-plating on tryptic soy agar plates at 37 degC for 18 hrs by broth microdilution assay; format: functional; conditions: NRS107, 18 h
# [29] = test system: Staphylococcus aureus; assay: Bactericidal activity against methicillin-resistant Staphylococcus aureus NRS119 incubated fo 18 hrs followed by re-plating on tryptic soy agar plates at 37 degC for 18 hrs by broth microdilution assay; format: functional; conditions: NRS119, 18 h
# [30] = test system: Staphylococcus aureus; assay: Bactericidal activity against methicillin-resistant Staphylococcus aureus NRS123 USA400 incubated fo 18 hrs followed by re-plating on tryptic soy agar plates at 37 degC for 18 hrs by broth microdilution assay; format: functional; conditions: NRS123 USA400, 18 h
# [31] = test system: Staphylococcus aureus; assay: Bactericidal activity against methicillin-resistant Staphylococcus aureus NRS384 USA300 incubated fo 18 hrs followed by re-plating on tryptic soy agar plates at 37 degC for 18 hrs by broth microdilution assay; format: functional; conditions: NRS384 USA300, 18 h
# [32] = test system: Staphylococcus aureus; assay: Bactericidal activity against methicillin-resistant Staphylococcus aureus NRS385 incubated fo 18 hrs followed by re-plating on tryptic soy agar plates at 37 degC for 18 hrs by broth microdilution assay; format: functional; conditions: NRS385, 18 h
# [33] = test system: Staphylococcus aureus; assay: Bactericidal activity against methicillin-resistant Staphylococcus aureus NRS386 incubated fo 18 hrs followed by re-plating on tryptic soy agar plates at 37 degC for 18 hrs by broth microdilution assay; format: functional; conditions: NRS386, 18 h
# [34] = test system: Staphylococcus aureus; assay: Bactericidal activity against vancomycin-resistant Staphylococcus aureus VRS10 incubated fo 18 hrs followed by re-plating on tryptic soy agar plates at 37 degC for 18 hrs by broth microdilution assay; format: functional; conditions: VRS10, 18 h
# [35] = test system: Staphylococcus aureus; assay: Bactericidal activity against vancomycin-resistant Staphylococcus aureus VRS12 incubated fo 18 hrs followed by re-plating on tryptic soy agar plates at 37 degC for 18 hrs by broth microdilution assay; format: functional; conditions: VRS12, 18 h
# [36] = test system: Enterococcus faecalis; assay: Bactericidal activity against vancomycin-resistant Enterococcus faecalis ATCC 51299 incubated fo 18 hrs followed by re-plating on tryptic soy agar plates at 37 degC for 18 hrs by broth microdilution assay; format: functional; conditions: ATCC 51299, 18 h
# [37] = test system: Streptococcus pneumoniae; assay: Bactericidal activity against cephalosporin-resistant Streptococcus pneumoniae ATCC 51916 incubated fo 18 hrs followed by re-plating on tryptic soy agar plates at 37 degC for 18 hrs by broth microdilution assay; format: functional; conditions: ATCC 51916, 18 h
# [38] = test system: Streptococcus pneumoniae; assay: Bactericidal activity against methicillin-resistant Streptococcus pneumoniae ATCC 700677 incubated fo 18 hrs followed by re-plating on tryptic soy agar plates at 37 degC for 18 hrs by broth microdilution assay; format: functional; conditions: ATCC 700677, 18 h
smiles,measurement,setting,value
Cc1nc(-c2ccc(C(C)(C)C)cc2)sc1-c1ccnc(NC(=N)N2CCN(C)CC2)n1,MIC,[1],3.12 µg/mL
Cc1nc(-c2ccc(C(C)(C)C)cc2)sc1-c1ccnc(NC(=N)N2CCOCC2)n1,MIC,[2],4 µg/mL
same,MIC,[1],1.17 µg/mL
same,MIC,[3],4 µg/mL
same,MIC,[4],4 µg/mL
same,MIC,[5],4 µg/mL
same,MIC,[6],4 µg/mL
same,MIC,[7],4 µg/mL
same,Activity,[8],Active
same,Activity,[9],Non-Toxic
same,MBC,[10],4 µg/mL
same,"selectivity ratio at 2 h, 32 ug/ml",[11],8 to 30
same,inhibition,[12],Dose-dependent effect
same,Activity,[13],18.1%
same,Activity,[14],28.3%
same,MBC,[15],8 µg/mL
Cc1nc(-c2ccc(C(C)(C)C)cc2)sc1-c1ccnc(NC(=N)c2ccccn2)n1,MIC,[2],64 µg/mL
same,MIC,[1],0.78 µg/mL
same,MIC,[3],64 µg/mL
same,MIC,[4],2 µg/mL
same,MIC,[16],64 µg/mL
same,MIC,[17],4 µg/mL
same,MIC,[18],2 µg/mL
same,MIC,[5],4 µg/mL
same,MIC,[6],4 µg/mL
same,MIC,[19],2 µg/mL
same,MIC,[20],2 µg/mL
same,MIC,[21],4 µg/mL
same,MIC,[7],4 µg/mL
same,MIC,[22],2 µg/mL
same,MIC,[23],4 µg/mL
same,MIC,[24],8 µg/mL
same,Activity,[25],3 log10CFU/ml
same,Ratio,[26],>3
same,Activity,[9],Toxic
same,MBC,[27],4 µg/mL
same,MBC,[28],> 64 µg/mL
same,MBC,[29],4 µg/mL
same,MBC,[30],2 µg/mL
same,MBC,[31],4 µg/mL
same,MBC,[32],4 µg/mL
same,MBC,[33],2 µg/mL
same,MBC,[34],4 µg/mL
same,MBC,[35],4 µg/mL
same,MBC,[10],> 64 µg/mL
same,MBC,[36],> 64 µg/mL
same,MBC,[37],4 µg/mL
same,MBC,[38],8 µg/mL
same,inhibition,[12],Dose-dependent effect
same,Activity,[13],44%
same,Activity,[14],49%
same,MBC,[15],32 µg/mL
